Measurements: paper PMC9217999 (Targeted Oncology, 2022)
Entries after “also recorded” stand apart in the source; their conditions may differ.

Experiment: Safety and tolerability in iMATRIX-cobi Phase I/II study
Type: in vivo, human
Procedure, shortened: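 Patients aged 6 months to <30 years with relapsed/refractory solid tumors with MAPK pathway involvement. Oral test compound (20-mg tablet or suspension, with/without food) on Days 1–21 of 28-day cycles. Cumulative weekly weight-based dose rounded to 20 mg, capped at 60 mg/day. Rolling 6 escalation in cohorts of 3–6. Eye exams including OCT at baseline, cycle 1 Days 8/15, and each later cycle Day 1. All dosed patients evaluated.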

[1] = Dose escalation suspension (n = 26)
[2] = Dose escalation tablet (n = 18)

Compound: O=C(c1ccc(F)c(F)c1Nc1ccc(I)cc1F)N1CC(O)([C@@H]2CCCCN2)C1 [cobimetinib]
- DLTs (events) (0.6 mg/kg suspension): grade 1 chorioretinopathy
- DLTs (events) (1.0 mg/kg tablet): grade 3 headache; also recorded: grade 2 retinal detachment
- DLTs (events) (1.33 mg/kg suspension): grade 4 chorioretinopathy; also recorded: grade 1 serous retinal detachment
- Any treatment-related AE, G1 [1]: 6 (23) n (%)
- Any treatment-related AE, G2 [1]: 12 (46) n (%)
- Any treatment-related AE, G3 [1]: 4 (15) n (%)
- Any treatment-related AE, G4 [1]: 1 (4) n (%)
- Treatment-related AE: ALT increased, G1 [1]: 1 (4) n (%)
- Treatment-related AE: ALT increased, G2 [1]: 0 n (%)
- Treatment-related AE: ALT increased, G3 [1]: 1 (4) n (%)
- Treatment-related AE: ALT increased, G4 [1]: 0 n (%)
- Treatment-related AE: AST increased, G1 [1]: 1 (4) n (%)
- Treatment-related AE: AST increased, G2 [1]: 0 n (%)
- Treatment-related AE: AST increased, G3 [1]: 1 (4) n (%)
- Treatment-related AE: AST increased, G4 [1]: 0 n (%)
- Treatment-related AE: Abdominal pain, G1 [1]: 2 (8) n (%)
- Treatment-related AE: Abdominal pain, G2 [1]: 2 (8) n (%)
- Treatment-related AE: Abdominal pain, G3 [1]: 0 n (%)
- Treatment-related AE: Abdominal pain, G4 [1]: 0 n (%)
- Treatment-related AE: Anemia, G1 [1]: 1 (4) n (%)
- Treatment-related AE: Anemia, G2 [1]: 0 n (%)
- Treatment-related AE: Anemia, G3 [1]: 0 n (%)
- Treatment-related AE: Anemia, G4 [1]: 0 n (%)
- Treatment-related AE: Asthenia, G1 [1]: 0 n (%)
- Treatment-related AE: Asthenia, G2 [1]: 0 n (%)
- Treatment-related AE: Asthenia, G3 [1]: 0 n (%)
- Treatment-related AE: Asthenia, G4 [1]: 0 n (%)
- Treatment-related AE: Blood CPK increased, G1 [1]: 2 (8) n (%)
- Treatment-related AE: Blood CPK increased, G2 [1]: 1 (4) n (%)
- Treatment-related AE: Blood CPK increased, G3 [1]: 1 (4) n (%)
- Treatment-related AE: Blood CPK increased, G4 [1]: 0 n (%)
- Treatment-related AE: Chorioretinopathy, G1 [1]: 1 (4) n (%)
- Treatment-related AE: Chorioretinopathy, G2 [1]: 0 n (%)
- Treatment-related AE: Chorioretinopathy, G3 [1]: 0 n (%)
- Treatment-related AE: Chorioretinopathy, G4 [1]: 1 (4) n (%)
- Treatment-related AE: Constipation, G1 [1]: 1 (4) n (%)
- Treatment-related AE: Constipation, G2 [1]: 0 n (%)
- Treatment-related AE: Constipation, G3 [1]: 0 n (%)
- Treatment-related AE: Constipation, G4 [1]: 0 n (%)
- Treatment-related AE: Decreased appetite, G1 [1]: 2 (8) n (%)
- Treatment-related AE: Decreased appetite, G2 [1]: 0 n (%)
- Treatment-related AE: Decreased appetite, G3 [1]: 0 n (%)
- Treatment-related AE: Decreased appetite, G4 [1]: 0 n (%)
- Treatment-related AE: Dermatitis acneiform, G1 [1]: 4 (15) n (%)
- Treatment-related AE: Dermatitis acneiform, G2 [1]: 1 (4) n (%)
- Treatment-related AE: Dermatitis acneiform, G3 [1]: 1 (4) n (%)
- Treatment-related AE: Dermatitis acneiform, G4 [1]: 0 n (%)
- Treatment-related AE: Diarrhea, G1 [1]: 2 (8) n (%)
- Treatment-related AE: Diarrhea, G2 [1]: 7 (27) n (%)
- Treatment-related AE: Diarrhea, G3 [1]: 0 n (%)
- Treatment-related AE: Diarrhea, G4 [1]: 0 n (%)
- Treatment-related AE: Dry skin, G1 [1]: 4 (15) n (%)
- Treatment-related AE: Dry skin, G2 [1]: 0 n (%)
- Treatment-related AE: Dry skin, G3 [1]: 1 (4) n (%)
- Treatment-related AE: Dry skin, G4 [1]: 0 n (%)
- Treatment-related AE: Encephalopathy, G1 [1]: 0 n (%)
- Treatment-related AE: Encephalopathy, G2 [1]: 0 n (%)
- Treatment-related AE: Encephalopathy, G3 [1]: 0 n (%)
- Treatment-related AE: Encephalopathy, G4 [1]: 0 n (%)
- Treatment-related AE: Erythema, G1 [1]: 2 (8) n (%)
- Treatment-related AE: Erythema, G2 [1]: 0 n (%)
- Treatment-related AE: Erythema, G3 [1]: 0 n (%)
- Treatment-related AE: Erythema, G4 [1]: 0 n (%)
- Treatment-related AE: Fatigue, G1 [1]: 6 (23) n (%)
- Treatment-related AE: Fatigue, G2 [1]: 0 n (%)
- Treatment-related AE: Fatigue, G3 [1]: 0 n (%)
- Treatment-related AE: Fatigue, G4 [1]: 0 n (%)
- Treatment-related AE: Headache, G1 [1]: 3 (12) n (%)
- Treatment-related AE: Headache, G2 [1]: 2 (8) n (%)
- Treatment-related AE: Headache, G3 [1]: 0 n (%)
- Treatment-related AE: Headache, G4 [1]: 0 n (%)
- Treatment-related AE: Nausea, G1 [1]: 4 (15) n (%)
- Treatment-related AE: Nausea, G2 [1]: 0 n (%)
- Treatment-related AE: Nausea, G3 [1]: 0 n (%)
- Treatment-related AE: Nausea, G4 [1]: 0 n (%)
- Treatment-related AE: Paronychia, G1 [1]: 2 (8) n (%)
- Treatment-related AE: Paronychia, G2 [1]: 1 (4) n (%)
- Treatment-related AE: Paronychia, G3 [1]: 1 (4) n (%)
- Treatment-related AE: Paronychia, G4 [1]: 0 n (%)
- Treatment-related AE: Rash, G1 [1]: 2 (8) n (%)
- Treatment-related AE: Rash, G2 [1]: 0 n (%)
- Treatment-related AE: Rash, G3 [1]: 0 n (%)
- Treatment-related AE: Rash, G4 [1]: 0 n (%)
- Treatment-related AE: Transaminases increased, G1 [1]: 0 n (%)
- Treatment-related AE: Transaminases increased, G2 [1]: 0 n (%)
- Treatment-related AE: Transaminases increased, G3 [1]: 1 (4) n (%)
- Treatment-related AE: Transaminases increased, G4 [1]: 0 n (%)
- Treatment-related AE: Vomiting, G1 [1]: 2 (8) n (%)
- Treatment-related AE: Vomiting, G2 [1]: 0 n (%)
- Treatment-related AE: Vomiting, G3 [1]: 0 n (%)
- Treatment-related AE: Vomiting, G4 [1]: 0 n (%)
- Treatment-related AE: Weight increased, G1 [1]: 0 n (%)
- Treatment-related AE: Weight increased, G2 [1]: 0 n (%)
- Treatment-related AE: Weight increased, G3 [1]: 0 n (%)
- Treatment-related AE: Weight increased, G4 [1]: 0 n (%)
- Any treatment-related AE, G1 [2]: 7 (39) n (%)
- Any treatment-related AE, G2 [2]: 5 (28) n (%)
- Any treatment-related AE, G3 [2]: 4 (22) n (%)
- Any treatment-related AE, G4 [2]: 0 n (%)
- Treatment-related AE: ALT increased, G1 [2]: 1 (6) n (%)
- Treatment-related AE: ALT increased, G2 [2]: 0 n (%)
- Treatment-related AE: ALT increased, G3 [2]: 0 n (%)
- Treatment-related AE: ALT increased, G4 [2]: 0 n (%)
- Treatment-related AE: AST increased, G1 [2]: 1 (6) n (%)
- Treatment-related AE: AST increased, G2 [2]: 0 n (%)
- Treatment-related AE: AST increased, G3 [2]: 0 n (%)
- Treatment-related AE: AST increased, G4 [2]: 0 n (%)
- Treatment-related AE: Abdominal pain, G1 [2]: 4 (22) n (%)
- Treatment-related AE: Abdominal pain, G2 [2]: 0 n (%)
- Treatment-related AE: Abdominal pain, G3 [2]: 0 n (%)
- Treatment-related AE: Abdominal pain, G4 [2]: 0 n (%)
- Treatment-related AE: Anemia, G1 [2]: 1 (6) n (%)
- Treatment-related AE: Anemia, G2 [2]: 0 n (%)
- Treatment-related AE: Anemia, G3 [2]: 0 n (%)
- Treatment-related AE: Anemia, G4 [2]: 0 n (%)
- Treatment-related AE: Asthenia, G1 [2]: 0 n (%)
- Treatment-related AE: Asthenia, G2 [2]: 0 n (%)
- Treatment-related AE: Asthenia, G3 [2]: 0 n (%)
- Treatment-related AE: Asthenia, G4 [2]: 0 n (%)
- Treatment-related AE: Blood CPK increased, G1 [2]: 0 n (%)
- Treatment-related AE: Blood CPK increased, G2 [2]: 1 (6) n (%)
- Treatment-related AE: Blood CPK increased, G3 [2]: 0 n (%)
- Treatment-related AE: Blood CPK increased, G4 [2]: 0 n (%)
- Treatment-related AE: Chorioretinopathy, G1 [2]: 0 n (%)
- Treatment-related AE: Chorioretinopathy, G2 [2]: 0 n (%)
- Treatment-related AE: Chorioretinopathy, G3 [2]: 0 n (%)
- Treatment-related AE: Chorioretinopathy, G4 [2]: 0 n (%)
- Treatment-related AE: Constipation, G1 [2]: 3 (17) n (%)
- Treatment-related AE: Constipation, G2 [2]: 0 n (%)
- Treatment-related AE: Constipation, G3 [2]: 0 n (%)
- Treatment-related AE: Constipation, G4 [2]: 0 n (%)
- Treatment-related AE: Decreased appetite, G1 [2]: 2 (11) n (%)
- Treatment-related AE: Decreased appetite, G2 [2]: 0 n (%)
- Treatment-related AE: Decreased appetite, G3 [2]: 1 (6) n (%)
- Treatment-related AE: Decreased appetite, G4 [2]: 0 n (%)
- Treatment-related AE: Dermatitis acneiform, G1 [2]: 0 n (%)
- Treatment-related AE: Dermatitis acneiform, G2 [2]: 0 n (%)
- Treatment-related AE: Dermatitis acneiform, G3 [2]: 0 n (%)
- Treatment-related AE: Dermatitis acneiform, G4 [2]: 0 n (%)
- Treatment-related AE: Diarrhea, G1 [2]: 8 (44) n (%)
- Treatment-related AE: Diarrhea, G2 [2]: 1 (6) n (%)
- Treatment-related AE: Diarrhea, G3 [2]: 0 n (%)
- Treatment-related AE: Diarrhea, G4 [2]: 0 n (%)
- Treatment-related AE: Dry skin, G1 [2]: 2 (11) n (%)
- Treatment-related AE: Dry skin, G2 [2]: 2 (11) n (%)
- Treatment-related AE: Dry skin, G3 [2]: 0 n (%)
- Treatment-related AE: Dry skin, G4 [2]: 0 n (%)
- Treatment-related AE: Encephalopathy, G1 [2]: 0 n (%)
- Treatment-related AE: Encephalopathy, G2 [2]: 0 n (%)
